Screens: PubChem, Broad Institute
SIRT5 inh: inhibitors of human sirtuin-5 desuccinylase; actives 1.1% (n = 330,000); Purified SirT5, succinyl-peptide AMC, trypsin-coupled fluorescence; AID 652115; inhibition, % at 15 µM; Q9NXA8; in the data active = inhibition above about 15%
Target sequence (Q9NXA8 whole entry, looked up): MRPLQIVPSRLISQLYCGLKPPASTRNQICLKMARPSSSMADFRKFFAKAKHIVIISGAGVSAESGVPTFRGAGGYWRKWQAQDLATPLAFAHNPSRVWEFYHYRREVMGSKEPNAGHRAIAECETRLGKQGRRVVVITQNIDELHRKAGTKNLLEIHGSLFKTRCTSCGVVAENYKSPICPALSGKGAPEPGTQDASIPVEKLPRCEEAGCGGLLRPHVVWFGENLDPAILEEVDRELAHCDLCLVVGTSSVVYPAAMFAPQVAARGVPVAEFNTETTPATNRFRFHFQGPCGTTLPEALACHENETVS
DENV2 CPE: inhibitors of DENV2 cytopathic effect. actives 1.7% (n = 350,000). DENV2-infected cells, cytopathic effect rescue, plate reader. AID 651640. CPE inhibition, % at 9.99 µM; in the data active = CPE inhibition above about 20%, passing the limit was not always enough; tested in BHK-21 cells;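 also: 0% = median of neutral control wells and 100% = median of positive control wells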
E-sel inducer: induces E-selectin expression in human endothelial cells. HUVEC E-selectin immunofluorescence imaging; normalized: neutral wells 0, TNF-alpha wells 100. activation, % at 7.58 µM. actives 0.37% (n = 260,000);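 active = mean E-selectin-positive cell signal at least 10% of the positive control, reached in at least 60% of replicates, without over 20% cell loss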
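Material: HUVEC primary endothelial cells; Amount: 3,000 cells per well; Dosing: single concentration; Medium: EGM-2 growth medium on 0.1% gelatin-coated wells; Read-out basis: percent E-selectin-positive cells; Signal: immunofluorescence imaging; Control set: TNF-alpha, DMSO.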
* = called active by the depositor. An excerpt weighted towards active compounds, which were near 2.9% of everything screened.

Results for Cc1ccc(C(=O)NNC(=O)CSc2nc(N)cc(N)n2)cc1 ?
SIRT5 inh: 7.1; DENV2 CPE: inconclusive; E-sel inducer: 2.1

Results for COc1ccc(NS(=O)(=O)c2ccc3c(c2)[C@H]2C=CC[C@H]2[C@@H](c2ccc(C(=O)O)cc2)N3)cc1 ?
SIRT5 inh: 44.2*; DENV2 CPE: 1.5; E-sel inducer: 0.0

How did CC[n+]1ccccc1/C=C/c1ccc(N(C)C)cc1 do in these assays?
DENV2 CPE: 8.4

How did CO[C@H]1CN(C)C(=O)c2cccc(C#N)c2OC[C@H]2O[C@H](CC[C@@H]2OC)CCN(C)C(=O)[C@H]1C do in these assays?
SIRT5 inh: 21.3*; DENV2 CPE: 13.6; E-sel inducer: 0.1

How did CCC(=O)N1CC[C@@H]2[C@H]1c1cc(-c3cccc(OC)c3)ccc1N(C)[C@@H]2CO do in these assays?
SIRT5 inh: -6.8; DENV2 CPE: -10.7; E-sel inducer: 0.8

What do the screens show for `CN(C(=O)CC1C(=O)NCCN1Cc1c(F)cccc1Cl)C1CCOCC1` (centres undefined)?
SIRT5 inh: -4.6; DENV2 CPE: 9.2; E-sel inducer: 0.3

What do the screens show for `COc1ccc(/C=C/C(=O)c2cc(Br)ccc2OC(=O)c2ccco2)cc1OC`?
SIRT5 inh: -4.0; DENV2 CPE: -2.2

What do the screens show for `C[C@@H](C(=O)NCCc1ccc(F)cc1)N1C(=O)N2CCc3c([nH]c4ccccc34)[C@@]2(C)C1=O`?
DENV2 CPE: -9.7

Results for C=CCNC(=O)c1onc(CSc2ccc(F)cc2)c1C(=O)O ?
DENV2 CPE: -1.3; E-sel inducer: -0.1

Results for COc1cc(NC(=O)[C@@H](Cc2ccccc2)NC(=O)[C@H]2O[C@@H](n3ccc(=O)[nH]c3=O)[C@H](O)[C@@H]2O)cc(OC)c1OC ?
SIRT5 inh: -4.1; DENV2 CPE: 42.9*; E-sel inducer: 0.3

What do the screens show for `C[C@H](CO)N1C[C@H](C)[C@H](CN(C)S(=O)(=O)c2ccc(F)cc2)OCCCC[C@H](C)Oc2ccc(NC(=O)Nc3ccc4c(c3)OCO4)cc2C1=O`?
SIRT5 inh: 7.7; DENV2 CPE: -6.7; E-sel inducer: 0.1

How did CCCN(C)C[C@H]1Oc2cc(C3=CCCCC3)ccc2S(=O)(=O)N([C@H](C)CO)C[C@H]1C do in these assays?
SIRT5 inh: 13.5; DENV2 CPE: 11.8; E-sel inducer: 0.1

What do the screens show for `COc1cc(NC(=O)[C@@H](Cc2ccccc2)NC(=O)[C@H]2O[C@@H](n3ccc(N)nc3=O)[C@H](O)[C@@H]2O)cc(OC)c1OC`?
SIRT5 inh: 1.7; DENV2 CPE: inconclusive; E-sel inducer: -0.2

How did Cc1ccccc1-c1ccc([C@H]2[C@H](CO)N3CCCCN(S(=O)(=O)c4ccc(F)cc4)C[C@@H]23)cc1 do in these assays?
SIRT5 inh: 21.3*; E-sel inducer: -0.5

How did CC1(C)CC(=O)C2=C(C1)N(CCN1CCOCC1)C1=C(C(=O)CC(C)(C)C1)C2c1ccc(Cl)c([N+](=O)[O-])c1 do in these assays?
SIRT5 inh: 2.1; DENV2 CPE: 7.7

Results for CC1(C)CC(=O)C(C=NCCN2CCN(CC(=O)Nc3ccccc3)CC2)=C(O)C1 ?
E-sel inducer: -0.2

What do the screens show for `C[C@@H]1CCCCO[C@H](CN(C)CC2CCCCC2)[C@@H](C)CN([C@H](C)CO)C(=O)c2cc(NC(=O)CCC(F)(F)F)ccc2O1`?
DENV2 CPE: 52.2*; E-sel inducer: -0.6

What do the screens show for `O=C(CN1CCCCCC1)Nc1ccc(S(=O)(=O)N2CCOCC2)cc1`?
SIRT5 inh: 1.2; DENV2 CPE: 1.9

Results for CCN1CCN(c2ccc(S(=O)(=O)N3CCCCC3)cc2NC(=O)c2ccc([N+](=O)[O-])o2)CC1 ?
SIRT5 inh: 3.1; DENV2 CPE: -3.2; E-sel inducer: 0.1

How did COc1ccc(NC(=O)Nc2ccc3c(c2)CC(=O)N([C@@H](C)CO)C[C@H](C)[C@@H](CN(C)Cc2ccc(Oc4ccccc4)cc2)O3)cc1 do in these assays?
SIRT5 inh: 22.8*; DENV2 CPE: 12.1; E-sel inducer: 7.4

How did COc1ccc2c3c(n(C)c2c1)[C@@H](CO)N(C(=O)c1cccc(F)c1)CC31CN(C(=O)c2cccc(F)c2)C1 do in these assays?
SIRT5 inh: 2.9; DENV2 CPE: 34.2*; E-sel inducer: -0.1

What do the screens show for `CCOC(=O)CNC(=O)c1ccc(SCC)cc1`?
SIRT5 inh: -4.1; DENV2 CPE: 2.4

How did Cc1cc(/N=C/C=C2/N(C)c3ccccc3C2(C)C)n(CCC#N)n1 do in these assays?
SIRT5 inh: 3.0; DENV2 CPE: 2.5; E-sel inducer: 0.1

Results for CN(C(=O)COC(=O)CSc1ccc([N+](=O)[O-])cc1)c1ccccc1 ?
SIRT5 inh: 3.3; DENV2 CPE: 36.1*; E-sel inducer: -0.1
